ChEMBL document CHEMBL1123619, “Isothiourea derivatives of 6-phenyl-2,3,5,6-tetrahydroimidazo[2,1-b]thiazole with broad-spectrum anthelmintic activity” (J Med Chem, 1987)
Calls of active or inactive are those of the source. The calls are words filed in the database; no cut-off is given here.

What was measured:
[1] = system: Heligmosomoides polygyrus; experiment: Nematocidal activity against Nematospiroides dubius induced necropsy in mouse, oral administration 200 mg/kg; format: functional
Summary of the method: (§1)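 Seven-week-old female LACA mice infected orally with 100 N. dubius L3 larvae; single gavage dose given at day 10 of infection, groups of four mice; necropsy 4 days later; percent activity from worm burdens of treated versus untreated groups.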

Fasciola hepatica = experiment: Anthelmintic activity against adult liver fluke (Fasciola hepatica) in sheep following 30 mg/kg p.o.; format: functional; settings: route oral
Summary of the method: (§2)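 Sheep dosed with a single oral dose. Fecal fluke egg output monitored after treatment. Animals necropsied only if the fecal egg count fell. Postmortem Fasciola hepatica burdens compared with untreated control sheep (mean of 10 controls). Single animals per test unless otherwise indicated, with group size given in parentheses. I denotes no effect on fecal fluke egg output.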

Ovis aries [2] = experiment: Anthelmintic activity against adult liver fluke (Fasciola hepatica) in sheep, after peroral administration of 30 mg/kg was determined; I means no effect on sheep fecal fluke egg output; format: functional, organism-based; set-up: dose 30 mg/kg; settings: at 30 mg/kg; summary of the method: as §2
Ovis aries [3] = experiment: Anthelmintic activity against adult liver fluke (Fasciola hepatica) in sheep, after peroral administration of 20 mg/kg was determined; I means no effect on sheep fecal fluke egg output; format: functional, organism-based; set-up: dose 20 mg/kg; settings: at 20 mg/kg; summary of the method: as §2
Ovis aries [4] = experiment: Anthelmintic activity against adult liver fluke (Fasciola hepatica) in sheep, after peroral administration of 15 mg/kg was determined; format: functional; settings: route oral; summary of the method: as §2
Mus musculus [5] = experiment: Nematocidal activity against Nematospiroides dubius induced necropsy in mouse, after oral administration of 100 mg/kg; format: functional; summary of the method: as §1
Ovis aries [6] = experiment: Anthelmintic activity against adult fecal fluke egg output in sheep, after peroral administration of 30 mg/kg; I means no effect on sheep fecal fluke egg output; format: functional, organism-based; set-up: dose 30 mg/kg; settings: at 30 mg/kg; summary of the method: as §2
Mus musculus [7] = experiment: Nematocidal against Nematospiroides dubius in mouse was determined at 5 mg/kg peroral dose of compound; format: functional; settings: route oral; summary of the method: as §1
Mus musculus [8] = experiment: Nematocidal against Nematospiroides dubius in mouse was determined at 1 mg/kg peroral dose of compound; format: functional; settings: route oral; summary of the method: as §1
Ovis aries [9] = experiment: Anthelmintic activity against adult liver fluke (Fasciola hepatica) in sheep, after peroral administration of 30 mg/kg; I means no effect on sheep fecal fluke egg output; format: functional, organism-based; set-up: dose 30 mg/kg; settings: at 30 mg/kg; summary of the method: as §2
Mus musculus [10] = experiment: Nematocidal activity against Nematospiroides dubius induced necropsy in mouse, after oral administration of 50 mg/kg of the compound; format: functional; summary of the method: as §1
Mus musculus [11] = experiment: Nematocidal activity against Nematospiroides dubius induced necropsy in mouse, after oral administration of 100 mg/kg of the compound; format: functional; summary of the method: as §1
Ovis aries [12] = experiment: Anthelmintic activity against adult liver fluke (Fasciola hepatica) in 2 sheep, after peroral administration of 30 mg/kg was determined.; format: functional; settings: route oral; summary of the method: as §2
Ovis aries [13] = experiment: Anthelmintic activity against adult liver fluke (Fasciola hepatica) in sheep, after peroral administration of 5 mg/kg was determined; format: functional; settings: route oral; summary of the method: as §2
Mus musculus [14] = experiment: Nematocidal activity against Nematospiroides dubius induced necropsy in mouse, after oral administration of 25 mg/kg of the compound; format: functional; summary of the method: as §1
Ovis aries [15] = experiment: Anthelmintic activity against adult liver fluke (Fasciola hepatica) in sheep, after peroral administration of 10 mg/kg was determined; format: functional; settings: route oral; summary of the method: as §2
Mus musculus [16] = experiment: Nematocidal activity against Nematospiroides dubius induced necropsy in mouse, after oral administration of 12.5 mg/kg of the compound; format: functional
Summary of the method: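 Female LACA mice (7 weeks) infected orally with 100 N. dubius L3 larvae; single oral dose as solution in PEG 400 on infection day 10, four mice per group; necropsied 4 days later; percent activity by comparing treated and untreated worm burdens.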

Ovis aries [17] = experiment: Anthelmintic activity against adult liver fluke (Fasciola hepatica) in sheep, after peroral administration of 7.5 mg/kg was determined; format: functional; settings: route oral; summary of the method: as §2
Ovis aries [18] = experiment: Anthelmintic activity against adult liver fluke (Fasciola hepatica) in sheep, after peroral administration of 20 mg/kg was determined; format: functional; settings: route oral; summary of the method: as §2
Ovis aries [19] = experiment: Anthelmintic activity against adult liver fluke (Fasciola hepatica) in sheep, after peroral administration of 20 mg/kg; I means no effect on sheep fecal fluke egg output; format: functional, organism-based; set-up: dose 20 mg/kg; settings: at 20 mg/kg; summary of the method: as §2
Ovis aries [20] = experiment: Anthelmintic activity against adult liver fluke (Fasciola hepatica) in 2 sheep, after peroral administration of 30 mg/kg was determined. Value in parentheses indicate number of animals used; format: functional; settings: route oral; summary of the method: as §2
Ovis aries [21] = experiment: Anthelmintic activity against adult liver fluke (Fasciola hepatica) in 3 sheep, after peroral administration of 30 mg/kg was determined. Value in parentheses indicate number of animals used; format: functional; settings: route oral; summary of the method: as §2
Ovis aries [22] = experiment: Anthelmintic activity against adult liver fluke (Fasciola hepatica) in sheep, after peroral administration of 30 mg/kg was determined. Value in parentheses indicate number of animals used; format: functional; settings: route oral; summary of the method: as §2
Ovis aries [23] = experiment: Toxic activity expressed as the percentage against liver fluke in the sheep at 30 mg/kg peroral administration of dose; lethal; format: ADME, organism-based; set-up: dose 30 mg/kg, route oral; settings: in vivo, po
Ovis aries [24] = experiment: Toxic activity expressed as the percentage against liver fluke in the sheep at 15 mg/kg peroral administration of dose; format: ADME, organism-based; set-up: dose 15 mg/kg, route oral; settings: in vivo, po
Summary of the method: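 Fasciola hepatica in sheep, controlled test; animals necropsied only when fecal egg count fell; postmortem fluke burdens compared with untreated control sheep (10 controls).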

Mus musculus [25] = experiment: Nematocidal against Nematospiroides dubius in mouse was determined at 0.5 mg/kg peroral dose of compound; format: functional; settings: route oral; summary of the method: as §1
Mus musculus [26] = experiment: Nematocidal against Nematospiroides dubius in mouse was determined at 50 mg/kg peroral dose of compound; all animals died at this dose; format: functional, organism-based; set-up: dose 50 mg/kg; summary of the method: as §1

SMILES | Reduction [1] [%] | Activity (Fasciola hepatica) [%] | Reduction (Mus musculus [5]) [%] | further results
CS/C(=N\c1cccc(C2CN3CCSC3=N2)c1)Nc1ccc(C)c(C)c1 (stereo not given) | 0 | 85 | – | –
CS/C(=N\c1cccc(C2CN3CCSC3=N2)c1)Nc1ccccc1C#N (stereo not given) | 0 | – | – | Activity (Ovis aries [2]): inactive
CCOC(=O)c1ccc(N/C(=N/c2cccc(C3CN4CCSC4=N3)c2)SC)cc1 (stereo not given) | 74 | 97 | – | Activity (Ovis aries [3]): inactive
CS/C(=N\c1cccc(C2CN3CCSC3=N2)c1)Nc1ccc(C(F)(F)F)cc1 (stereo not given) | 74 | 100 | – | Activity (Ovis aries [4]): 100%
CS/C(=N\c1cccc(C2CN3CCSC3=N2)c1)Nc1ccc(Cl)cc1 (stereo not given) | 88 | 100 | 0 | –
CS/C(=N\c1ccccc1)N(C)c1cccc(C2CN3CCSC3=N2)c1 (stereo not given) | 0 | – | – | Activity (Ovis aries [2]): inactive
c1ccc(CS/C(=N\c2cccc(C3CN4CCSC4=N3)c2)Nc2ccccc2)cc1 (stereo not given) | 0 | – | – | Activity (Ovis aries [2]): inactive
CCCS/C(=N\c1cccc(C2CN3CCSC3=N2)c1)Nc1ccccc1 (stereo not given) | 64 | – | – | Activity (Ovis aries [6]): inactive
c1ccc(C2CN3CCSC3=N2)cc1 (stereo not given) [TETRAMISOLE] | – | – | – | Reduction (Mus musculus [7]): 57%; Reduction (Mus musculus [8]): 43%
CCCCS/C(=N\c1cccc(C2CN3CCSC3=N2)c1)Nc1ccccc1 (stereo not given) | 0 | – | – | Activity (Ovis aries [2]): inactive
CS/C(=N\c1cccc(C2CN3CCSC3=N2)c1)Nc1ccccc1Cl (stereo not given) | 23 | – | – | Activity (Ovis aries [9]): inactive
CS/C(=N\c1cccc(C2CN3CCSC3=N2)c1)Nc1ccccc1 (stereo not given) | 99 | – | – | Activity (Mus musculus [10]): 0%; Activity (Mus musculus [11]): 38%; Activity (Ovis aries [12]): 94%
CS/C(=N\c1cccc(C2CN3CCSC3=N2)c1)Nc1ccc(C)cc1 (stereo not given) | 0 | 91 | – | –
CS/C(=N\c1cccc(C2CN3CCSC3=N2)c1)Nc1ccc(C(C)=O)cc1 (stereo not given) | 100 | 100 | 93 | Activity (Ovis aries [4]): 100%
COc1ccc(N/C(=N/c2cccc(C3CN4CCSC4=N3)c2)SC)cc1 (stereo not given) | 0 | – | – | Activity (Ovis aries [9]): inactive
CS/C(=N\c1cccc(C2CN3CCSC3=N2)c1)Nc1cccc([N+](=O)[O-])c1 (stereo not given) | 95 | 91 | 95 | Activity (Ovis aries [4]): 100%
CC(C)S/C(=N\c1cccc(C2CN3CCSC3=N2)c1)Nc1ccccc1 (stereo not given) | 0 | – | – | Activity (Ovis aries [2]): inactive

SMILES | Reduction [1] [%] | Activity (Fasciola hepatica) [%] | Reduction (Mus musculus [5]) [%] | further results
CS/C(=N\c1cccc(C2CN3CCSC3=N2)c1)NC1CCCCC1 (stereo not given) | 15 | – | – | Activity (Ovis aries [9]): inactive
CS/C(=N\c1cccc([C@H]2CN3CCSC3=N2)c1)Nc1ccc(C#N)cc1 | 100 | – | 100 | Activity (Ovis aries [13]): 85%; Reduction (Mus musculus [10]): 100%; Reduction (Mus musculus [14]): 99.9%; Activity (Ovis aries [15]): 100%; Reduction (Mus musculus [16]): 66%; Activity (Ovis aries [17]): 91%
CS/C(=N\c1cccc(C2CN3CCSC3=N2)c1)Nc1cccc(F)c1 (stereo not given) | 100 | 66 | 100 | Reduction (Mus musculus [10]): 64%
CS/C(=N\c1cccc(C2CN3CCSC3=N2)c1)Nc1ccc(Cl)c(Cl)c1 (stereo not given) | 0 | 63 | 0 | –
CS/C(=N\c1cccc(C2CN3CCSC3=N2)c1)Nc1ccc(F)cc1 (stereo not given) | 100 | 60 | 0 | –
CS/C(=N\c1cccc(C2CN3CCSC3=N2)c1)Nc1ccc([S+](C)[O-])cc1 (stereo not given) | 97 | 100 | 33 | Activity (Ovis aries [4]): 14%; Activity (Ovis aries [18]): 66%
CS/C(=N\c1cccc(C2CN3CCSC3=N2)c1)Nc1cccc(Cl)c1 (stereo not given) | 99 | 91 | 87 | Activity (Ovis aries [19]): inactive
CCCCCCN/C(=N/c1cccc(C2CN3CCSC3=N2)c1)SC (stereo not given) | 52 | – | – | Activity (Ovis aries [9]): inactive
CS/C(=N\c1cccc(C2CN3CCSC3=N2)c1)Nc1ccc(SC)cc1 (stereo not given) | 95 | – | 30 | Activity (Ovis aries [20]): 100%; Activity (Ovis aries [4]): 71%; Activity (Ovis aries [18]): 80%
CS/C(=N\c1cccc(C2CN3CCSC3=N2)c1)Nc1cccc(Br)c1 (stereo not given) | 79 | 100 | 56 | Activity (Ovis aries [4]): 77%; Activity (Ovis aries [18]): 100%
CS/C(=N\c1cccc(C2CN3CCSC3=N2)c1)Nc1cccc(C#N)c1 (stereo not given) | 100 | – | 54 | Activity (Ovis aries [4]): 63%; Activity (Ovis aries [21]): 100%; Activity (Ovis aries [18]): 100%
CCS/C(=N\c1cccc(C2CN3CCSC3=N2)c1)Nc1ccccc1 (stereo not given) | 92 | 97 | – | Activity (Ovis aries [19]): inactive
CCCCCCCCS/C(=N\c1cccc(C2CN3CCSC3=N2)c1)Nc1ccccc1 (stereo not given) | 0 | – | – | Activity (Ovis aries [2]): inactive
CS/C(=N\c1cccc(C2CN3CCSC3=N2)c1)Nc1ccc(Br)cc1 (stereo not given) | 73 | 94 | 0 | Activity (Ovis aries [18]): 100%
CS/C(=N\c1cccc(C2CN3CCSC3=N2)c1)Nc1ccc(S(C)(=O)=O)cc1 (stereo not given) | 100 | – | 94 | Reduction (Mus musculus [10]): 41%; Activity (Ovis aries [12]): 100%; Activity (Ovis aries [4]): 74%; Activity (Ovis aries [18]): 89%
CS/C(=N\c1cccc(C2CN3CCSC3=N2)c1)Nc1ccc([N+](=O)[O-])cc1 (stereo not given) | 100 | – | 100 | Reduction (Mus musculus [10]): 95%; Activity (Ovis aries [22]): 94%; Activity (Ovis aries [18]): 85%
Nc1cccc(C2CN3CCSC3=N2)c1 (stereo not given) | – | – | – | Activity (Ovis aries [23]): lethal; Reduction (Mus musculus [7]): 100%; Activity (Ovis aries [24]): 0%; Reduction (Mus musculus [8]): 99%; Reduction (Mus musculus [25]): 43%; Reduction (Mus musculus [26]): all animals died at this dose
